Results from ChEMBL document CHEMBL4177554, “Ester-to-amide rearrangement of ethanolamine-derived prodrugs of sobetirome with increased blood-brain barrier penetration” (Bioorg Med Chem, 2017).

How the values were obtained:
[1] = Ratio of drug level in C57Bl/6 mouse brain to serum assessed as sobetirome level at 1.5 umol/kg, ip after 1 hr by LC-MS/MS analysis; type: ADME, organism-based
In short: (§1)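 Single i.p. dose of 1.5 μmol/kg in 50% DMSO/saline to male C57Bl/6 mice (8–10 wk), n = 3. Agents were given as amide-rearranged isomers where rearrangement occurs. Whole brain and blood were taken at 1 h. Sobetirome was measured by LC-MS/MS with d6-sobetirome internal standard, and the brain/serum ratio was calculated. Values are mean with SEM.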

[2] = Prodrug activation in C57Bl/6 mouse brain assessed as sobetirome level at 1.5 umol/kg, ip after 1 hr by LC-MS/MS analysis; type: organism-based; conditions: in vivo; in short: as §1
Mus musculus [3] = test: Total oral bioavailability in C57Bl/6 mouse assessed as sobetirome level at 30.5 umol/kg administered via oral gavage by LC-MS/MS analysis; conditions: in vivo
[4] = AUC (0 to t) in C57Bl/6 mouse liver assessed as sobetirome level at 1.5 umol/kg, ip by LC-MS/MS analysis; type: ADME, organism-based; conditions: in vivo
In short: (§2)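 Male C57Bl/6 mice (8–10 wk) given a single i.p. dose of 1.5 μmol/kg in 50% DMSO/saline. Three mice per time point were killed at 0.25, 0.5, 1, 2, 4 and 8 h. Brain, liver, heart and kidney were homogenized with d6-sobetirome internal standard and acetonitrile-extracted, as was serum. Sobetirome was quantified by negative-ESI LC-MS/MS on C18. AUC0→t was computed over 8 h.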

Mus musculus [5] = test: Upregulation of Hr expression levels in ip dosed mouse brain for 7 days measured after 2 hrs post last dose by […] green dye-based qPCR analysis; type: functional
In short: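 Mice, n = 3 per dose, received six i.p. doses in 1:1 saline/DMSO. Brains were collected 2 h post-injection. RNA was extracted with Trizol and a column kit with DNase treatment, and cDNA was diluted two-fold. Hairless was measured by qPCR, normalized to GAPDH, by comparative CT. ED50 ± SEM came from a sigmoidal dose–response fit. Run in triplicate.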

[6] = AUC (0 to t) in C57Bl/6 mouse heart assessed as sobetirome level at 1.5 umol/kg, ip by LC-MS/MS analysis; type: ADME, organism-based; conditions: in vivo; in short: as §2
Mus musculus [7] = test: Oral bioavailability in C57Bl/6 mouse at 30.5 umol/kg administered via oral gavage by LC-MS/MS analysis; conditions: in vivo
[8] = AUC (0 to t) in C57Bl/6 mouse brain assessed as sobetirome level at 1.5 umol/kg, ip by LC-MS/MS analysis; type: ADME, organism-based; conditions: in vivo; in short: as §2
[9] = Elimination half life in C57Bl/6 mouse at 3.05 umol/kg, iv by LC-MS/MS analysis; type: ADME, organism-based; conditions: in vivo, read-out: beta t1/2 (converted)
In short: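 C57Bl/6 mice, n = 3 per cohort, dosed i.v. by tail vein at 3.05 μmol/kg or by oral gavage at 30.5 μmol/kg in 50% DMSO/saline. Serial serum samples were taken (i.v.: 5 min–8 h; p.o.: 10 min–8 h). Prodrug and sobetirome were quantified by LC-MS/MS. %F = (AUCp.o./AUCi.v.)·(dosei.v./dosep.o.)·100. t½ came from the log-concentration slope of the last five i.v. time points.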

[10] = AUC (0 to t) in C57Bl/6 mouse kidney assessed as sobetirome level at 1.5 umol/kg, ip by LC-MS/MS analysis; type: ADME, organism-based; conditions: in vivo; in short: as §2
[11] = Ratio of AUC (0 to t) in C57Bl/6 mouse brain to serum at 1.5 umol/kg, ip by LC-MS/MS analysis; type: ADME, organism-based; conditions: read-out: Ratio AUC; in short: as §2
[12] = AUC (0 to t) in C57Bl/6 mouse serum assessed as sobetirome level at 1.5 umol/kg, ip by LC-MS/MS analysis; type: ADME, organism-based; conditions: in vivo; in short: as §2
[13] = AUC (0 to t) in C57Bl/6 mouse brain at 1.5 umol/kg, ip by LC-MS/MS analysis; type: ADME, organism-based; conditions: in vivo; in short: as §2
[14] = AUC (0 to t) in C57Bl/6 mouse heart at 1.5 umol/kg, ip by LC-MS/MS analysis; type: ADME, organism-based; conditions: in vivo; in short: as §2
[15] = AUC (0 to t) in C57Bl/6 mouse serum at 1.5 umol/kg, ip by LC-MS/MS analysis; type: ADME, organism-based; conditions: in vivo; in short: as §2
[16] = Ratio of drug level in C57Bl/6 mouse brain to serum at 1.5 umol/kg, ip after 1 hr by LC-MS/MS analysis; type: ADME, organism-based
In short: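 Male C57Bl/6 mice, 8–10 weeks old, given one i.p. dose of 1.5 μmol/kg in 50% DMSO/saline. Whole brain and blood taken 1 h later; serum obtained from blood clotted on ice ≥30 min and spun at 7,500 × g for 15 min. d6-sobetirome internal standard added, acetonitrile extraction, sobetirome quantified by negative-ESI LC-MS/MS. Mean of n = 3 mice, SEM.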

[17] = AUC (0 to t) in C57Bl/6 mouse kidney at 1.5 umol/kg, ip by LC-MS/MS analysis; type: ADME, organism-based; conditions: in vivo; in short: as §2
[18] = AUC (0 to t) in C57Bl/6 mouse liver at 1.5 umol/kg, ip by LC-MS/MS analysis; type: ADME, organism-based; conditions: in vivo; in short: as §2
[19] = Drug uptake in C57Bl/6 mouse brain at 1.5 umol/kg, ip after 1 hr by LC-MS/MS analysis; type: ADME, organism-based; conditions: read-out: Drug uptake; in short: as §1

Compound | Ratio [1] | Activity [2] [ng/g] | further results
Cc1cc(OCC(=O)O[C@H](C)CN)cc(C)c1Cc1ccc(O)c(C(C)C)c1 | 0.19 | 8.12 | 
Cc1cc(OCC(=O)OC(CN)C(C)C)cc(C)c1Cc1ccc(O)c(C(C)C)c1 (configuration not stated) | 0.045 | 3.38 | 
CCC(CN)OC(=O)COc1cc(C)c(Cc2ccc(O)c(C(C)C)c2)c(C)c1 (configuration not stated) | 0.41 | 4.26 | 
Cc1cc(OCC(=O)OC(C)(C)CN)cc(C)c1Cc1ccc(O)c(C(C)C)c1 | 1.22 | 0.4 | 
Cc1cc(OCC(=O)O[C@@H](C)CN)cc(C)c1Cc1ccc(O)c(C(C)C)c1 | 0.47 | 8.26 | F (Mus musculus [3]): 56%; AUCt [4]: 1017 ng·h/g; Activity (Mus musculus [5]): Dose-dependent effect; ED50 (Mus musculus [5]): 1 µmol/kg; AUCt [6]: 57.2 ng·h/g; F (Mus musculus [7]): 36%; AUCt [8]: 17.2 ng·h/g; half-life [9]: 6.96 h; AUCt [10]: 283.8 ng·h/g; Kp [11]: 0.13; AUCt [12]: 136.5 ng·h/g
Cc1cc(OCC(=O)OC(C)CCN)cc(C)c1Cc1ccc(O)c(C(C)C)c1 (configuration not stated) | 0.33 | 4.46 | 
Cc1cc(OCC(=O)OC(CN)C(F)(F)F)cc(C)c1Cc1ccc(O)c(C(C)C)c1 (configuration not stated) | 0.2 | 5.23 | 
CNCCOC(=O)COc1cc(C)c(Cc2ccc(O)c(C(C)C)c2)c(C)c1 | 0.21 | 6.33 | 
Cc1cc(OCC(=O)O)cc(C)c1Cc1ccc(O)c(C(C)C)c1 [SOBETIROME] |  |  | AUCt [13]: 9.9 ng·h/g; AUCt [14]: 180.3 ng·h/g; AUCt [15]: 472.6 ng·h/g; Kp at 1 h [16]: 0.037; Activity (Mus musculus [5]): Dose-dependent effect; ED50 (Mus musculus [5]): 1.8 µmol/kg; F (Mus musculus [7]): 92%; half-life [9]: 7.12 h; AUCt [17]: 686.8 ng·h/g; Kp [11]: 0.02; AUCt [18]: 2235 ng·h/g; concentration at 1 h [19]: 2.32 ng/g
Cc1cc(OCC(=O)NC[C@H](C)O)cc(C)c1Cc1ccc(O)c(C(C)C)c1 |  |  | Drug metabolism [2]: Metabolite_Detected
CNCC(C)OC(=O)COc1cc(C)c(Cc2ccc(O)c(C(C)C)c2)c(C)c1 (configuration not stated) | 0.23 | 5.12 | 
Cc1cc(OCC(=O)OC(C)CNC(C)C)cc(C)c1Cc1ccc(O)c(C(C)C)c1 (configuration not stated) | 0.23 | 0.48 | 
Cc1cc(OCC(=O)OC(C)CN)cc(C)c1Cc1ccc(O)c(C(C)C)c1 (configuration not stated) | 0.21 | 5.92 | 
Cc1cc(OCC(=O)OC2(C(F)(F)F)CNC2)cc(C)c1Cc1ccc(O)c(C(C)C)c1 | 0.13 | 5.14 | 
Cc1cc(OCC(=O)OCCN)cc(C)c1Cc1ccc(O)c(C(C)C)c1 | 0.066 | 4.92 | 
CNCC(OC(=O)COc1cc(C)c(Cc2ccc(O)c(C(C)C)c2)c(C)c1)C(C)C (configuration not stated) | 0.024 | 1.79 | 
